CAL PDZ FP-1: blocks peptide binding to human CAL PDZ domain; Q9HD26; purified CAL PDZ, TMR-peptide fluorescence polarization, 1 h; inhibition, % at 20 µM; 0.02% of 330,000 active;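 active = highest replicate inhibition of at least 40%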;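 note: plate controls were DMSO neutral control wells for no effect and unlabeled competitor peptide control wells for full effect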
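System: tagged CAL PDZ domain. Schedule: 1 h room-temperature incubation prior to read. Signal: fluorescence polarization (mP). Measure: percent inhibition from loss of millipolarization.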
SR-BI HDL uptake: inhibitors of mouse SR-BI mediated HDL lipid uptake; Q61009; ldlA[mSR-BI] CHO cells, DiI-HDL uptake fluorescence, 3 h; inhibition, % at 12.5 µM; 0.96% of 320,000 active;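 active = mean replicate inhibition of at least 70% and a set share of replicates each scoring 70 or more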;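 note: 0% = median of neutral control wells and 100% = median of positive control wells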
Target sequence (Q61009 whole entry, looked up): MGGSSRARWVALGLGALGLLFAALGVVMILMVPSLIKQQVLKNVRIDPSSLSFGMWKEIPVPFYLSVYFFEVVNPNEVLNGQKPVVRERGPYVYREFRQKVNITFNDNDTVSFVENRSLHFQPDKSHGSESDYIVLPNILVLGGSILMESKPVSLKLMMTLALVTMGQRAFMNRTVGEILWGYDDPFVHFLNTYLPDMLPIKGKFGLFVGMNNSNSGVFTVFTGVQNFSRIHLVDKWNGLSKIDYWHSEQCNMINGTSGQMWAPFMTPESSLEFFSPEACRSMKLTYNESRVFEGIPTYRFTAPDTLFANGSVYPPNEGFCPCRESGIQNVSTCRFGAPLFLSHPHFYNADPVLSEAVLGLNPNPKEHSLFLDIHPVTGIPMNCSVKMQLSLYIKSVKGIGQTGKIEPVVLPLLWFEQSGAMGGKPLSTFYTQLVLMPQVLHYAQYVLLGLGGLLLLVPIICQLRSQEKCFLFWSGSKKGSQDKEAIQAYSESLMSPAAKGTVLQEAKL
ARNT TACC3 PPI: disrupts binding between human ARNT and TACC3; Q9Y6A5; AlphaScreen His-ARNT PAS-B/GST-TACC3 binding, luminescence; TACC3 fragment carries E629A point mutation; inhibition, % at 9.99 µM; 0.66% of 390,000 active;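 active = mean inhibition of replicates at least 50% and at least half of replicates each reaching 50%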;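 note: 0% = complete ARNT plus TACC3 wells and 100% = ARNT alone without TACC3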
CAL PDZ FP-2: inhibitors of human CAL PDZ peptide binding; purified CAL PDZ, TMR-peptide fluorescence polarization, 1 h; inhibition, % at 24.9 µM; 0.92% of 300,000 active;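 active = mean inhibition of at least 30% with at least half of replicates also reaching 30%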;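 note: 0% = DMSO neutral control and 100% = excess unlabeled competitor peptide PRC23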
SR-BI uptake up: enhances SR-BI lipid uptake from DiI-HDL. CHO ldlA[mSR-BI] cells, DiI-HDL uptake fluorescence, 3 h; 100 = double the neutral-control signal. activation, % at 12.5 µM. 0.096% of 320,000 active. AID 504775;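 active = mean replicate activation of at least 60% and every replicate at or above 60%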;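 note: 0% = median plate neutral-control signal and 100% = twice that signal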
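Material – SR-BI-overexpressing, LDLR-lacking CHO cells · Medium – BSA-supplemented, HEPES-buffered Ham's F12, pH 7.4 · Doses – single concentration · Times – compound with DiI-HDL co-incubation, 3 h at 37 °C · Measured by – bottom-read fluorescence, 550/595 nm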
miR122 inh: inhibitors of miR-122 in Huh7 cells; Huh7 miR-122 Renilla luciferase sensor, 48 h; neutral wells = 0, positive control = 100; activation (reporter increase), % at 12.5 µM; 0.3% of 340,000 active; AID 602342;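 active = mean replicate activation score at least 90 and every replicate individually at or above 90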;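 note: higher luciferase means less miR-122 activity so hits act as miR-122 inhibitors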
Starred values were filed as active, the others as inactive; · = no result given; [ ] = remark or other dose. In the library only some 2.1% were active in any assay of this set; here they are far more common.

SMILES | CAL PDZ FP-1 | SR-BI HDL uptake | ARNT TACC3 PPI | CAL PDZ FP-2 | SR-BI uptake up | miR122 inh
COc1ccc(OC)c(NC(=O)C(CC(C)C)NC(=O)C2CCCCC2)c1 (stereo not drawn) | -1 | 65 | 0 | -3 | -65 | 22
CCCN1C[C@H](C)[C@H](OC)CN(C)C(=O)c2cc(NC(=O)CC)ccc2OC[C@H]1C | · | · | · | · | · | 9[16.7 µM]
Cc1ccc(NC(=O)CSc2nc3ccccc3c(=O)n2CC2CCCO2)cc1 (stereo not drawn) | -2 | -10 | -5 | -2 | 10 | ·
COc1ccc([N+](=O)[O-])cc1NC(=O)c1ccc(-n2nc(C)cc2C)cc1 | 0 | 90* | -17 | -1 | -90 | ·
O=C(C[C@@H]1C[C@@H]2c3cc(NC(=O)C4CCC4)ccc3O[C@@H]2[C@H](CO)O1)NCCc1ccccc1 | · | · | -5 | · | · | 2[16.7 µM]
Cc1noc(C)c1NC(=O)N(C)C[C@@H]1Oc2ccc(NC(=O)c3ccncc3)cc2CC(=O)N([C@@H](C)CO)C[C@H]1C | · | · | -29 | · | · | 6[16.7 µM]
CCCN(CCC)c1ccc(/C=C/c2ccc3cc(OCC)ccc3n2)cc1 | -4 | 71* | -5 | -29 | -71 | ·
OC(CNCc1ccc2c(c1)OCO2)COc1ccc(F)cc1 (stereo not drawn) | -2 | 2 | -4 | -6 | -2 | 14
NC(=O)C1CCN(C(=O)CCn2c(=O)oc3ccccc32)CC1 | 1 | 1 | 1 | -1 | -1 | -6
COc1ccc(CN(C)C[C@@H]2Oc3ccc(NC(=O)NC(C)C)cc3CC(=O)N([C@@H](C)CO)C[C@@H]2C)cc1 | · | · | 3 | · | · | 9[16.7 µM]
C[C@@H]1CCCCO[C@H](CN(C)Cc2ccc(Cl)c(Cl)c2)[C@H](C)CN([C@@H](C)CO)C(=O)c2cc(NC(=O)Nc3ccc(F)cc3)ccc2O1 | · | · | 15 | · | · | -13
CCOc1ccccc1NC(=O)Cn1nnc(C(=O)Nc2ccccc2Cl)c1N | 0 | 19 | 0 | 0 | -19 | 4
CSc1nsc(/C=C/Nc2ccc(F)cc2)c1C#N | -2 | 44 | 1 | -3 | -44 | ·
CCOc1cc(C(=O)Nc2cc(C(=O)OC)ccc2C)ccc1OCC(=O)N1CCOCC1 | -2 | 73* | -8 | -4 | -73 | -2
Cc1c(C(=O)Nc2ccccn2)oc2ccccc12 | -2 | -7 | 8 | · | 7 | 95*
Cc1nn(-c2ccccc2)c(C)c1/C=N/NC(=O)c1cc(-c2ccc(Br)s2)[nH]n1 | -1 | 71* | 0 | · | -71 | 17
COc1ccc(NS(=O)(=O)c2ccc(OC)c3ccccc23)cn1 | · | -13 | 1 | 1 | 13 | 356*
CCN1/C(=C/c2ccc3ccccc3[n+]2CC)C=Cc2ccccc21 | -2 | 87* | 16 | -2 | -87 | -17
O=C(/C=C/c1ccco1)NCc1ccc2c(c1)OCO2 | -1 | -6 | 5 | 2 | 6 | 2
Nc1ccc(Br)c2cccnc12 | -1 | -4 | 49* | -1 | 4 | ·
NC(=O)C1CCCN(C(=O)CCCNC(=O)c2ccc(Cl)cc2)C1 (stereo not drawn) | -1 | -21 | · | 73* | 21 | -4
COc1ccc(C(=O)N/N=C/c2ccccc2OC(=O)c2ccccc2)cc1 | -7 | 27 | 0 | -2 | -27 | 15
O=[N+]([O-])c1cccc(-c2cc(-c3cc(Br)ccc3O)[nH]n2)c1 | -2 | 86* | · | -3 | -86 | -3
Cc1sc(NC(=O)CS(=O)(=O)c2ccccc2)c(C#N)c1C | -3 | 0 | · | -7 | 0 | 1
CCOC(=O)c1c(NC(C)=O)sc2c(OCC(O)CN(CC)CC)c(Br)ccc12 (stereo not drawn) | -7 | 83* | 11 | 6 | -83 | -6
SMILES | CAL PDZ FP-1 | SR-BI HDL uptake | ARNT TACC3 PPI | CAL PDZ FP-2 | SR-BI uptake up | miR122 inh
C(=N\Nc1ccc2nncn2n1)/c1ccccn1 | -1 | -5 | 51* | · | 5 | -3
O=C(N/N=C/c1ccccc1O)c1ccncc1 | -1 | 48 | 66* | 2 | -48 | -1
O=C(N/N=C/c1ccccc1O)c1cccc2ccccc12 | -2 | 51 | 28 | 1 | -51 | -20
C[C@@H]1CN([C@@H](C)CO)S(=O)(=O)c2ccc(/C=C/c3ccccc3)cc2O[C@H]1CN(C)Cc1cncnc1 | · | · | 35 | · | · | -5[16.7 µM]
O=[N+]([O-])c1cccc(-c2c(-c3ccccc3)ncc3cc(F)ccc23)c1 | -1 | 21 | -1 | 1 | -21 | -12
COC(=O)c1cc(C(=O)Nc2nc3ccccc3[nH]2)cc([N+](=O)[O-])c1 | 1 | 80* | -8 | -1 | -80 | 1
CN1CCN(C(=O)C[C@H]2C[C@@H]3c4cc(NC(=O)CC5CC5)ccc4O[C@@H]3[C@@H](CO)O2)CC1 | · | · | -16 | · | · | -3[16.7 µM]
COc1ccc(N(C(=O)c2csnn2)C(C(=O)NC2CCCC2)c2cccs2)cc1 (stereo not drawn) | 0 | 3 | -4 | 44* | -3 | 6
CCCCOc1ccc(C(=O)Nc2cccc(-n3cnnn3)c2)cc1OC | -2 | 75* | -2 | -1 | -75 | 4
CC(C)Nc1nc(NC(C)C)nc(N(C)C(N)=O)n1 | 0 | 14 | -4 | · | -14 | 2
C[C@@H]1CN([C@@H](C)CO)C(=O)c2cc(C#CC3CC3)cnc2O[C@@H]1CN(C)C(=O)c1ccccc1 | · | · | 11 | · | · | -1[16.7 µM]
C[C@H]1CN([C@@H](C)CO)S(=O)(=O)c2ccc(C3=CCCC3)cc2O[C@H]1CN(C)CC1CCOCC1 | · | · | -13 | · | · | ·
O=S(=O)(c1ccc(Br)cc1)N1CCN=C1SCc1cccnc1 | -1 | 18 | 0 | 45* | -18 | ·
CCN(CC)c1ccc(NC(=O)Cn2cc3c(n2)CCC(C)C3)c(C)c1 (stereo not drawn) | -3 | -13 | 49* | · | 13 | ·
N#Cc1ccc(Oc2ccc(-c3nc4ccccc4nc3-c3ccccc3)cc2)cc1C#N | 1 | -10 | -2 | -2 | 10 | -3
CN(C)/C=C/c1[nH]c(=O)[nH]c(=O)c1[N+](=O)[O-] | 0 | -16 | -5 | 77* | 16 | -9
O=C(Nc1ccccc1)N1CCCCN2[C@H](CO)[C@H](c3ccc(C#Cc4ccccn4)cc3)[C@H]2C1 | · | · | 11* | · | · | -28[16.7 µM]
Cc1ccc2c(CC(=O)N3CCN(S(=O)(=O)c4ccc5c(c4)OCCO5)CC3)coc2c1 | 0 | 22 | 1 | 58* | -22 | -30
O=C(COc1ccccc1[N+](=O)[O-])c1ccccc1 | 1 | 3 | -18 | -2 | -3 | -5
O=c1cc(CN2CCN(c3ccc(F)cc3)CC2)c2cc3c(cc2o1)CCCC3 | · | 71* | -2 | -1 | -71 | -3
O=c1cc(-c2ccccc2F)nc(-c2ccccc2F)o1 | -2 | -29 | 2 | 34* | 29 | ·

Compound activity: PubChem, Broad Institute
